Experiment [1] has as its system Mus musculus. In words: Analgesic effect in ICR mouse assessed as tail flick latencies at 50 mg/kg, ip measured 10 to 60 mins post dose by tail flick test. The format is functional, organism-based. The method in brief: (§1)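 Male ICR mice (18–22 g), blinded observers. Compounds in DMSO stock, diluted in Ringer's solution (final DMSO <10%), given ip in 0.1 mL. Distal 2–3 cm of tail immersed in 52°C ± .5 water; withdrawal latency (s) recorded before dosing and at 10, 20, 30, 45, 60 min after. ≥6 mice per compound per dose; mean ± SEM; two-way ANOVA with Bonferroni test.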

Experiment [2] has as its system Mus musculus. As to the kind of experiment: Analgesic effect in ICR mouse assessed as tail flick latencies at 20 to 100 mg/kg, ip measured 10 to 60 mins post dose by tail flick test. It is filed as functional, organism-based. The gist of the method:
as §1

Experiment [3] concerns Mus musculus. As to the kind of experiment: Analgesic effect in ICR mouse assessed as tail flick latencies at 20 to 40 mg/kg, ip measured 10 to 60 mins post dose by tail flick test. It is filed as functional, organism-based. The method in brief:
as §1

The target in the next experiment is T1, Liver carboxylesterase (Sus scrofa, UniProt Q29550).
T1 sequence (Q29550 whole entry): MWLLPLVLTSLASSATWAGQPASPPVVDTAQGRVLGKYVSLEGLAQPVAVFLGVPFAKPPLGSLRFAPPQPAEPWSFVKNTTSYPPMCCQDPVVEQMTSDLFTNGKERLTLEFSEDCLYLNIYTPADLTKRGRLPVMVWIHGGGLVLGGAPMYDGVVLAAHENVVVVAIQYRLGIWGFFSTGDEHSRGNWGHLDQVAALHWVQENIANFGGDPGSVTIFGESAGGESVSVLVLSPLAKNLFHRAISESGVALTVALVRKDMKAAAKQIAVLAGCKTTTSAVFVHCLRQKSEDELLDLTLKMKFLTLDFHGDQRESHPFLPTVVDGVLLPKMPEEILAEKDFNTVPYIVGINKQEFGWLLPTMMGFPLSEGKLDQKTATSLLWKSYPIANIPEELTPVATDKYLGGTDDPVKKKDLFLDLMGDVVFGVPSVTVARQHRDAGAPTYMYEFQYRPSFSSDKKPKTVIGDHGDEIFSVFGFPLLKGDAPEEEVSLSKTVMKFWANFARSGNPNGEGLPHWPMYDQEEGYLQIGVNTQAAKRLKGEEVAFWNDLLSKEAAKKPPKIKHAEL
As to the kind of experiment: Inhibition of porcine liver esterase using 4-nitrophenyl butyrate substrate assessed as reduction in p-nitrophenol release measured over 5 mins. The gist of the method:
(§2)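 Commercial porcine enzymes (liver esterase, pancreatic elastase) assayed in microplates. The mix held enzyme, 100 uM chromogenic substrate, 0.125 M TrisCl and 0.2 mM EDTA at pH 8.0. Each reaction was started by adding substrate. Release of p-nitrophenol (esterase) or p-nitroaniline (elastase) was followed at 400 nm, with control rates linear over at least 5 min.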

The target of experiment [4] is Pancreatic elastase (Sus scrofa) (UniProt P08419+P00772). In words: Inhibition of porcine pancreatic elastase at 10 uM using N-Succinyl-ala-ala-ala-p-nitroanilide substrate assessed as reduction in p-nitroaniline release measured over 5 mins. The format is protein assay. The gist of the method: as §2
The target in experiment [5] is T2, Fatty-acid amide hydrolase 1 (Homo sapiens, UniProt O00519).
T2 sequence (O00519 whole entry): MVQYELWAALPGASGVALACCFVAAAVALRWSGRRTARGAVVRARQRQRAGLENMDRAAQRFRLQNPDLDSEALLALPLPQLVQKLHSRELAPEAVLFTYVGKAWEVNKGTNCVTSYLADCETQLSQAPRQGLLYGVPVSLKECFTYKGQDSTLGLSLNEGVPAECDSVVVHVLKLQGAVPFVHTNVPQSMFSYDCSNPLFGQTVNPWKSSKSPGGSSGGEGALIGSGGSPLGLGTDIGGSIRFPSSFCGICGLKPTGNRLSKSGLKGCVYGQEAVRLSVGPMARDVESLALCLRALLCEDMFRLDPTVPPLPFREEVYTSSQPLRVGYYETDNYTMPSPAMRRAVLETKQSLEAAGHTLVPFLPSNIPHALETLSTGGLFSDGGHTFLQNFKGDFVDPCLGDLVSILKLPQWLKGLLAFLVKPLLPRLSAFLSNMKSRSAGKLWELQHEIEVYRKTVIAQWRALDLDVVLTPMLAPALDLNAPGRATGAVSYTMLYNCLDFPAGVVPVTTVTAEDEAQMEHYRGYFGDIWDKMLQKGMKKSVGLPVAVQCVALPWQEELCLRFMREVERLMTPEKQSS
In words: Inhibition of MBP-fused human recombinant FAAH with truncated N-terminal transmembrane domain expressed in Escherichia coli T7 using D-AMC substrate measured over 40 mins by fluorescence based assay.

Experiment [6] addresses T3, Fatty-acid amide hydrolase 1 (Homo sapiens) (UniProt O00519).
T3 sequence (whole entry): T2 sequence (O00519 whole entry)
In words: Time dependent inhibition of MBP-fused human recombinant FAAH with truncated N-terminal transmembrane domain expressed in Escherichia coli T7 using D-AMC substrate measured over 40 mins by fluorescence based assay. As to conditions: TDE = time-dependent effect. The method in brief:
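MBP–FAAH (residues 34–579, E. coli) at 3 μg protein per well, 8 pM active enzyme, with 5 μM D-AMC in Tris-Cl/EDTA/0.1% BSA pH 8.0 at 37 °C; DMSO ≤1%. Reactions started with enzyme; fluorescence read at ex 351/em 430 nm over 40 min. […] Ki from IC50 = Ki(1+[S]/Km)+[Et]/2.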

In experiment [7] the target is T3, Fatty-acid amide hydrolase 1 (Homo sapiens). As to the kind of experiment: Inhibition of MBP-fused human recombinant FAAH with truncated N-terminal transmembrane domain expressed in Escherichia coli T7 assessed as enzyme inactivation rate constant using D-AMC substrate incubated for 2 hrs by fluorescence based assay. The method in brief: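 Human FAAH residues 34–579 as an MBP fusion, expressed in E. coli T7 Express with IPTG induction, then purified by amylose affinity and S100 chromatography. Substrate D-AMC at 5 μM final in 125 mM Tris-Cl, 1 mM EDTA, 0.1% BSA, pH 8.0, 37 °C; ex 351/em 430 nm. Apparent first-order k_i' measured at several inhibitor levels and fitted for k_inact and K_i (D-AMC Km 0.52 μM).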

Molecules are shown by their SMILES. Active and inactive are the calls of the source. The rule behind the calls is not given here.

As for `N#Cc1ccc(OC(=O)N2CCC(c3nc(C4=NOC(c5ccccc5)C4)cs3)CC2)cc1` (stereo not given), the result with Mus musculus [1] was Active. Besides, the Activity result in the experiment on Mus musculus [2] was “Dose-dependent effect”. For the compound `O=C(Nc1cccnn1)N1CCC(c2nc(C3=NOC(c4ccccc4)C3)cs2)CC1` (stereo not given), the result with Mus musculus [1] was Active. Further, the outcome in the experiment on Mus musculus [3] was inactive. For the compound `Cc1ccccc1OC(=O)N1CCC(c2nc(C3=NOC(c4ccccc4)C3)cs2)CC1` (stereo not given), the IC50 on Liver carboxylesterase was 840 nM. Besides, in experiment [4], the inhibition entry was “inactive”. With `COc1ccc(OC(=O)N2CCC(c3nc(C4=NOC(c5ccccc5)C4)cs3)CC2)cc1` (stereo not given), in the experiment on Mus musculus [1], the outcome was inactive. As to `O=C(Oc1ccccc1)N1CCC(c2nc(C3=NOC4(CCCc5ccccc54)C3)cs2)CC1` (stereo not given), the Ki in experiment [5] worked out at 2.73 nM. Moreover, in experiment [6], the inhibition result is “tde”. On to `O=C(Oc1ccccc1)N1CCC(c2nc(C3=NOC(c4ccccc4)C3)cs2)CC1` (stereo not given), for which the result in the experiment on Mus musculus [1] was Active. Moreover, the IC50 at Liver carboxylesterase was determined as 2400 nM. Further, the result in the experiment with Mus musculus [3] was inactive. Besides, the inhibition result in experiment [4] is “inactive”. With `O=C(Nc1cnccn1)N1CCC(c2nc(C3=NOC(c4ccccc4)C3)cs2)CC1` (stereo not given), in the experiment on Mus musculus [1], the outcome was Active. For the same compound, in the experiment with Mus musculus [3], the result was inactive.

In the case of `O=C(Nc1ccccc1)N1CCC(c2nc(C3=NOC(c4ccccc4)C3)cs2)CC1` (stereo not given), the half-maximal inhibitory concentration (IC50) on Liver carboxylesterase was found to be 5600 nM. Further, in experiment [4], the inhibition result is “inactive”. Consider `O=C(Oc1ccccc1Cl)N1CCC(c2nc(C3=NOC(c4ccccc4)C3)cs2)CC1` (stereo not given), for which, on Liver carboxylesterase, the IC50 was found to be 870 nM. In addition, the inhibition result in experiment [4] is “inactive”. The matching figures for `O=C(Nc1nccs1)N1CCC(c2nc(C3=NOC(c4ccccc4)C3)cs2)CC1` (stereo not given): > 10000 nM and “inactive”.

For the compound `O=C(Oc1cccnc1)N1CCC(c2nc(C3=NOC(c4ccccc4)C3)cs2)CC1` (stereo not given), in the experiment on Mus musculus [1], the result was inactive.

For the compound `O=C(Nc1cccnc1)N1CCC(Cc2cccc(Oc3ccc(C(F)(F)F)cn3)c2)CC1`, the K in experiment [7] amounted to 0.0033 s⁻¹. For `O=C(Oc1ccc(Cl)cc1)N1CCC(c2nc(C3=NOC(c4ccccc4)C3)cs2)CC1` (stereo not given), the IC50 on Liver carboxylesterase came out at 470 nM. For the same compound, the inhibition result in experiment [4] is “inactive”.

The values are drawn from ChEMBL document CHEMBL3797043 (Bioorg Med Chem Lett, 2016).
